What was measured:
[1] = system: Rattus norvegicus; test: Evaluated for blood pressure lowering activity in spontaneously hypertensive rats (maximum change of systolic blood pressure (SBP)) at a dose of 2.5 mg/kg; format: functional, Artery
Summary of the method: (§1)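 Adult male SHR, conscious, restrained in a chamber at 32 °C. SBP measured indirectly by tail cuff with a pneumatic pulse transducer. After baseline, groups of 4–6 received a single oral gavage dose or vehicle (0.5% methylcellulose). SBP was read at 0.5, 1, 2, 3 and 4 h, and the maximum SBP change ± SEM was reported against the vehicle effect.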

[2] = system: Rattus norvegicus; test: Evaluated for blood pressure lowering activity in the conscious spontaneously hypertensive rats (SHR) (time to peak (h)) at a dose of 2.5 mg/kg; format: functional
Summary of the method: (§2)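 Conscious adult male SHR in restrainers at 32 °C, with tail-cuff and pulse-transducer SBP recording. Groups of 4–6 got a single gavage dose in 0.5% methylcellulose or vehicle alone. SBP was sampled at 0.5, 1, 2, 3 and 4 h post-dose, and the time (h) at which the peak SBP change occurred was recorded.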

[3] = system: Rattus norvegicus; test: Time to reach peak blood pressure lowering effect in spontaneously hypertensive rats after oral administration of 20 mg/kg of the compound
[4] = system: Rattus norvegicus; test: Evaluated for blood pressure lowering activity in spontaneously hypertensive rats (maximum change of systolic blood pressure (SBP)) at a dose of 20 mg/kg; format: functional, Artery; summary of the method: as §1
[5] = system: Rattus norvegicus; test: Time to reach peak blood pressure lowering effect in spontaneously hypertensive rats after oral administration of 2.5 mg/kg of the compound
[6] = system: Rattus norvegicus; test: Time to peak fall in systolic blood pressure in spontaneously hypertensive rats after oral administration of 10 mg/kg of the compound
[7] = system: Rattus norvegicus; test: Evaluated for blood pressure lowering activity in spontaneously hypertensive rats (maximum change of systolic blood pressure (SBP)) at a dose of 10 mg/kg; format: functional, Artery; summary of the method: as §1
[8] = system: Rattus norvegicus; test: Evaluated for blood pressure lowering activity in spontaneously hypertensive rats (maximum change of systolic blood pressure (SBP)) at a dose of 1.25 mg/kg; format: functional, Artery; summary of the method: as §1
[9] = system: Rattus norvegicus; test: Time to peak fall in systolic blood pressure in spontaneously hypertensive rats after oral administration of 1.25 mg/kg of the compound
[10] = system: Rattus norvegicus; test: Evaluated for blood pressure lowering activity in spontaneously hypertensive rats (maximum change of systolic blood pressure (SBP)) at a dose of 5 mg/kg; format: functional, Artery; summary of the method: as §1
[11] = system: Rattus norvegicus; test: Evaluated for blood pressure lowering activity in the conscious spontaneously hypertensive rats (SHR) (time to peak (h)) at a dose of 5 mg/kg; format: functional; summary of the method: as §2
[12] = system: Rattus norvegicus; test: Evaluated for blood pressure lowering activity in the conscious spontaneously hypertensive rats (SHR) (time to peak (h)) at a dose of 10 mg/kg; format: functional; summary of the method: as §2
[13] = system: Rattus norvegicus; test: Intravenous dose required to produce a 50% inhibition of the phenylephrine pressor response in the spontaneously hypertensive rats; format: functional
Summary of the method: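 Adult male SHR, anesthetized and bilaterally vagotomized. A carotid artery was cannulated for mean arterial pressure and a jugular vein for iv dosing. Phenylephrine pressor responses were measured before and after antagonist. The iv dose (μg/kg) giving 50% inhibition of the pressor response (ED50) was reported with fiducial limits.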

[14] = system: Canis familiaris; test: Intravenous dose required to produce a 20-fold rightward shift in the phenylephrine dose-response curve in the dog; format: functional, Canis lupus familiaris
Summary of the method: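 Mongrel dogs, anesthetized and bilaterally vagotomized. Mean arterial pressure was recorded via carotid cannula, and drug was given iv through the jugular vein. Phenylephrine dose–response curves were run before and after antagonist. The iv dose (μg/kg) producing a 20-fold rightward shift (DR20) was calculated; n = animals tested.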

[15] = species on record: Rattus norvegicus; test: Peroral dose required to produce a 50 mmHg drop in systolic blood pressure (SBP) in the spontaneously hypertensive rats; format: functional; conditions: Artery, po
Summary of the method: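 Adult male SHR, conscious, tail-cuff indirect SBP at 32 °C. Groups of 4–6 were given single oral gavage doses of 0.5–20 mg/kg in 0.5% methylcellulose, with SBP followed over 4 h. The dose giving a 50 mmHg SBP fall (ED50SBP, mg/kg po) was calculated by regression analysis with 95% fiducial limits; n = animals tested.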

## COc1ccc(C(=O)n2c(=O)n(CCN3CCN(c4ccccc4OC)CC3)c(=O)c3cscc32)cc1
[1]
  Delta SBP: -59 mmHg
[2]
  Time: 2 h

## COc1cccc(N2CCN(CCn3c(=O)[nH]c4cscc4c3=O)CC2)c1
[3]
  Time: 0.5 h
[4]
  Delta SBP: -52 mmHg

## COc1cccc(N2CCN(CCn3c(=O)[nH]c4ccsc4c3=O)CC2)c1
[1]
  Delta SBP: -28 mmHg
[5]
  Time: 1 h

## CCOC(=O)CCCn1c(=O)n(CCN2CCN(c3ccccc3OC)CC2)c(=O)c2cscc21
[6]
  Time: 0.5 h
[7]
  Delta SBP: -87 mmHg

## O=c1[nH]c2ccsc2c(=O)n1CCN1CCN(c2ccccc2)CC1
[6]
  Time: 0.5 h
[7]
  Delta SBP: -48 mmHg

## CCOc1ccccc1N1CCN(CCn2c(=O)[nH]c3cscc3c2=O)CC1.Cl
[1]
  Delta SBP: -79 mmHg
[5]
  Time: 2 h

## COc1ccccc1N1CCN(CCn2c(=O)c3sccc3n(C)c2=O)CC1
[8]
  Delta SBP: -56 mmHg
[9]
  Time: 0.5 h

## COc1ccccc1N1CCN(CCn2c(=O)[nH]c3scc(C)c3c2=O)CC1.Cl.O
[6]
  Time: 0.5 h
[7]
  Delta SBP: -56 mmHg

## O=c1[nH]c2ccsc2c(=O)n1CCN1CCN(c2ccccc2Cl)CC1
[8]
  Delta SBP: -30 mmHg
[9]
  Time: 0.5 h

## O=c1[nH]c2cscc2c(=O)n1CCN1CCN(c2ccc(Cl)cc2)CC1
[6]
  Time: 0.5 h
[7]
  Delta SBP: -56 mmHg

## COc1ccccc1N1CCN(CCCn2c(=O)[nH]c3ccsc3c2=O)CC1
[6]
  Time: 0.5 h
[7]
  Delta SBP: -43 mmHg

## Cl.O=c1[nH]c2cscc2c(=O)n1CCN1CCN(c2ccccc2)CC1
[6]
  Time: 0.5 h
[7]
  Delta SBP: -76 mmHg

## CCCCCC(=O)n1c(=O)n(CCN2CCN(c3ccccc3OC)CC2)c(=O)c2cscc21
[10]
  Delta SBP: -42 mmHg
[11]
  Time: 0.5 h

## COc1ccccc1N1CCN(CCn2c(=O)c3cscc3n(C(=O)c3ccc(Cl)cc3)c2=O)CC1
[10]
  Delta SBP: -14 mmHg
[11]
  Time: 1 h

## Cc1ccccc1N1CCN(CCn2c(=O)[nH]c3cscc3c2=O)CC1
[8]
  Delta SBP: -36 mmHg
[9]
  Time: 0.5 h

## COc1ccccc1N1CCN(CCn2c(=O)c3ccsc3n(C)c2=O)CC1
[8]
  Delta SBP: -28 mmHg
[9]
  Time: 0.5 h

## O=c1[nH]c2sccc2c(=O)n1CCN1CCN(c2ccccc2)CC1
[6]
  Time: 1 h
[7]
  Delta SBP: -45 mmHg

## COc1ccccc1N1CCN(CCCn2c(=O)[nH]c3cscc3c2=O)CC1
[6]
  Time: 1 h
[7]
  Delta SBP: -38 mmHg

## COc1ccccc1N1CCN(CCn2c(=O)c3sccc3n(C(C)=O)c2=O)CC1
[10]
  Delta SBP: -58 mmHg
[11]
  Time: 0.5 h

## COc1ccccc1N1CCN(CCn2c(=O)c3cscc3n(C(=O)c3ccccc3)c2=O)CC1
[10]
  Delta SBP: -68 mmHg
[11]
  Time: 1 h

## O=c1[nH]c2cscc2c(=O)n1CCN1CCN(c2cccc(Cl)c2)CC1
[7]
  Delta SBP: -20 mmHg
[12]
  Time: 2 h

## COc1ccccc1N1CCN(CCn2c(=O)c3cscc3n(C)c2=O)CC1
[8]
  Delta SBP: -67 mmHg
[9]
  Time: 0.5 h

## COc1ccccc1N1CCN(CCn2c(=O)[nH]c3csc(C)c3c2=O)CC1.Cl
[8]
  Delta SBP: -66 mmHg
[9]
  Time: 1 h

## Cc1ccccc1N1CCN(CCn2c(=O)[nH]c3sccc3c2=O)CC1
[6]
  Time: 0.5 h
[7]
  Delta SBP: -70 mmHg

## COc1ccccc1N1CCN(CCn2c(=O)[nH]c3sc(Cl)cc3c2=O)CC1
[8]
  Delta SBP: -25 mmHg
[9]
  Time: 0.5 h

## C#CCn1c(=O)n(CCN2CCN(c3ccccc3OC)CC2)c(=O)c2cscc21
[7]
  Delta SBP: -52 mmHg
[12]
  Time: 1 h

## COc1ccccc1N1CCN(CCn2c(=O)c3cscc3n(C(=O)C(C)C)c2=O)CC1
[10]
  Delta SBP: -53 mmHg
[11]
  Time: 0.5 h

## COC(=O)CCn1c(=O)n(CCN2CCN(c3ccccc3OC)CC2)c(=O)c2cscc21
[6]
  Time: 1 h
[7]
  Delta SBP: -55 mmHg

## COc1ccccc1N1CCN(CCn2c(=O)[nH]c3c(Cl)scc3c2=O)CC1
[1]
  Delta SBP: -75 mmHg
[5]
  Time: 0.5 h

## C=CCn1c(=O)n(CCN2CCN(c3ccccc3OC)CC2)c(=O)c2cscc21
[6]
  Time: 1 h
[7]
  Delta SBP: -50 mmHg

## COc1ccccc1N1CCN(CCn2c(=O)c3cscc3n(C(C)=O)c2=O)CC1
[1]
  Delta SBP: -44 mmHg
[2]
  Time: 0.5 h

## COc1ccccc1N1CCN(CCCn2c(=O)[nH]c3sccc3c2=O)CC1
[7]
  Delta SBP: -68 mmHg
[12]
  Time: 0.5 h

## CCOC(=O)n1c(=O)n(CCN2CCN(c3ccccc3OC)CC2)c(=O)c2sccc21
[1]
  Delta SBP: -30 mmHg
[2]
  Time: 0.5 h

## O=c1[nH]c2cscc2c(=O)n1CCN1CCN(c2ccccc2Cl)CC1
[8]
  Delta SBP: -51 mmHg
[9]
  Time: 0.5 h

## CCCCCCCCn1c(=O)n(CCN2CCN(c3ccccc3OC)CC2)c(=O)c2cscc21
[7]
  Delta SBP: -54 mmHg
[12]
  Time: 2 h

## COc1ccccc1N1CCN(CCn2c(=O)c3sccc3n(C(=O)C(C)(C)C)c2=O)CC1
[1]
  Delta SBP: -62 mmHg
[2]
  Time: 0.5 h

## CCCCn1c(=O)n(CCN2CCN(c3ccccc3OC)CC2)c(=O)c2sccc21
[8]
  Delta SBP: -28 mmHg
[9]
  Time: 0.5 h

## COc1ccccc1N1CCN(CCn2c(=O)[nH]c3ccsc3c2=O)CC1
[8]
  Delta SBP: -74 mmHg
[13]
  ED50: 2.1 µg/kg
[14]
  DR20: 4 µg/kg
[15]
  ED50: 0.19 mg/kg
[9]
  Time: 0.5 h

## Cl.O=c1[nH]c2cscc2c(=O)n1CCN1CCN(c2ccc(F)cc2)CC1
[6]
  Time: 0.5 h
[7]
  Delta SBP: -68 mmHg

## COc1ccc(N2CCN(CCn3c(=O)[nH]c4ccsc4c3=O)CC2)cc1
[6]
  Time: 1 h
[7]
  Delta SBP: -68 mmHg

## O=c1[nH]c2sccc2c(=O)n1CCN1CCN(c2ccccc2Cl)CC1
[6]
  Time: 2 h
[7]
  Delta SBP: -43 mmHg

## COc1ccccc1N1CCN(CCn2c(=O)[nH]c3sccc3c2=O)CC1
[8]
  Delta SBP: -50 mmHg
[13]
  ED50: 15.4 µg/kg
[14]
  DR20: 20 µg/kg
[15]
  ED50: 1 mg/kg
[9]
  Time: 0.5 h

## CCOC(=O)CCCCn1c(=O)n(CCN2CCN(c3ccccc3OC)CC2)c(=O)c2sccc21
[1]
  Delta SBP: -30 mmHg
[5]
  Time: 0.5 h

## COc1ccccc1N1CCN(CCn2c(=O)c3cscc3n(C(=O)C(C)(C)C)c2=O)CC1
[10]
  Delta SBP: -69 mmHg
[11]
  Time: 0.5 h

## Cc1ccccc1N1CCN(CCn2c(=O)[nH]c3ccsc3c2=O)CC1
[8]
  Delta SBP: -33 mmHg
[9]
  Time: 1 h

## COc1ccc(N2CCN(CCn3c(=O)[nH]c4sccc4c3=O)CC2)cc1
[6]
  Time: 0.5 h
[7]
  Delta SBP: -40 mmHg

## COc1ccc(N2CCN(CCn3c(=O)[nH]c4cscc4c3=O)CC2)cc1
[6]
  Time: 0.5 h
[7]
  Delta SBP: -51 mmHg

— ChEMBL document CHEMBL1124204, “Thiophene systems. 9. Thienopyrimidinedione derivatives as potential antihypertensive agents” (1988)
